Reference: ChEMBL document CHEMBL1134581, “Synthesis and in vitro antitumor activity of oligonucleotide-tethered and related platinum complexes” (J Med Chem, 2001)

How the values were obtained:
Type in all cases: functional, cell-based, Homo sapiens
A2780 = assay: Growth and colony formation inhibition of A2780 ovarian cancer cell lines
Summary of the method: (§1)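 Colony formation assay in A2780 (wt p53) and SW626 (mutant p53) monolayers, RPMI 1640 with 10% FBS and 2 mM L-glutamine, 37 °C, 5% CO2. 300–500 cells/well, attached 1 day, then serially diluted drug. Exposure 7 days for A2780, 10 days for SW626. Colonies fixed and stained with 0.1% crystal violet in methanol, then counted. IC50 extrapolated. Mean ± SD of three experiments.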

[1] = Growth and colony formation inhibition of SW626 ovarian cancer cell lines; summary of the method: as §1
[2] = Growth and colony formation inhibition of PA-1 ovarian cancer cell lines
Summary of the method: (§2)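 Colony formation in PA-1 (wt p53, 7 days of drug) and SKOV-3 (p53-null, 10 days of drug). Both in RPMI 1640 with 10% FBS and 2 mM L-glutamine, 300–500 cells/well, attached 1 day. Colonies stained with 0.1% crystal violet in methanol and counted. IC50 extrapolated; three experiments. Also an MTT assay: PA-1 1000 cells/well, 1 day attachment, 5 days of drug; SKOV-3 600 cells/well, 2 days attachment, 7 days of drug. MTT 5 h, DMSO, read at 570/630 nm; four experiments.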

SK-OV-3 = assay: Growth and colony formation inhibition of SKOV-3 ovarian cancer cell lines; summary of the method: as §2
[3] = Growth and colony formation inhibition of VM-1 leukemia cancer cell lines
Summary of the method: (§3)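 CEM and teniposide-resistant CEM/VM-1 leukemia cells in suspension, MEM with 10% FBS and 2 mM L-glutamine, 37 °C, 5% CO2. Exponentially growing cells seeded in triplicate at 3 × 10^5 cells/mL. Drugs dissolved in DMSO or PBS, serially diluted, 48 h exposure. Growth inhibition by Coulter counting. IC50 extrapolated from the concentration–% inhibition plot. Mean ± SD of three experiments.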

CCRF-CEM = assay: Growth and colony formation inhibition of CEM leukemia cancer cell lines; summary of the method: as §3

| Substance | IC50 (A2780) [µM] | IC50 (SK-OV-3) [µM] | IC50 (CCRF-CEM) [µM] | IC50 [1] [µM] | IC50 [2] [µM] | IC50 [3] [µM] |
| --- | --- | --- | --- | --- | --- | --- |
| 3-(7a-Chloro-7-diisopropylamino-hexahydro-6-oxa-1,3a-diaza-platinum-7lambda*5*-phospha-inden-7-yloxy)-propionitrile | 125 | > 200 |  | > 200 | 165 |  |
| Amminedichloro(2-hydroxyethylamine)platinum (II) |  | 13 |  |  | 0.7 |  |
| CARBOPLATIN |  | 28.5 |  |  | 2.4 |  |
| DICHLORO(AMMINO ETHYLAMMINO ETHANOL) PLATINUM(II) [listing 1 of 2 here] |  | 30 |  |  | 2.9 |  |
| DICHLORO(AMMINO ETHYLAMMINO ETHANOL) PLATINUM(II) [listing 2 of 2 here] |  | 26 |  |  | 1.7 |  |
| Dichloro diacetyl oxy-(amino ethylamino ethanol) platinum | 2.8 | 24 | 7 | 28 | 1.5 | 7 |
| Dichlorodi(3-hydroxypropylamine)platinum (II) |  | 20 |  |  | 1.2 |  |
| Dichlorodi(4-hydroxybutylamine)platinum (II) |  | 23 |  |  | 1.5 |  |
| Dichlorodiacetyl oxy-(ammino acetoxy butylammino ethanol) platinum (II) |  | 22 |  |  | 0.8 |  |
| Dichlorodiacetyl oxy-(ammino acetoxy ethylammino ethanol) platinum (II) |  | 10 |  |  | 2.8 |  |

Further substances by falling IC50 (SK-OV-3), results first:

| IC50 (A2780) [µM] | IC50 (SK-OV-3) [µM] | IC50 (CCRF-CEM) [µM] | Substance | IC50 [1] [µM] | IC50 [2] [µM] | IC50 [3] [µM] |
| --- | --- | --- | --- | --- | --- | --- |
|  | 10 |  | Amminetetrachloro(4-hydroxyethylamine)platinum(IV) |  | 0.9 |  |
| 1.6 | 10 | 8 | Tetrachlorodi(3-hydroxypropylamine)platinum(IV) | 3 | 0.6 | 5 |
|  | 9 |  | Amminetetrachloro(4-hydroxybutylamine)platinum(IV) |  | 0.2 |  |
|  | 6 |  | Amminedichloro(4-hydroxybutylamine)platinum (II) |  | 0.4 |  |
| 2.2 | 4 | 10 | Tetrachlorodi(4-hydroxybutylamine)platinum(IV) | 7 | 1 | 10 |
| 0.6 | 0.5 | < 1 | CISPLATIN | 0.5 | 0.3 | < 1 |
